# The list is not random: actives were taken first. Their share in the collection is about 3.3%.
# NRP1-CendR mod: alters CendR peptide binding to human NRP-1. FAM-RPARPAR peptide binding to NRP-1, fluorescence polarization. inhibition, % at 25 µM. hit rate 0.85% among 360,000. AID 602438;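 active = inhibition or corrected inhibition above about 18%, plus a signal ratio from 0.5 to 1.5, limit read from the data, passing the limit was not always enough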
# Lipid droplet: hepatic lipid droplet formation modulation | AML12 mouse hepatocytes, oleate lipid droplets, BODIPY imaging | inhibition, % at 6.5 µM | hit rate 0.4% among 240,000 | AID 1656;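 active = lipid droplet intensity inhibited by at least 50%, with more than 500 cells counted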
#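 Material: mouse AML12 hepatocyte cell line, fixed after treatment; Timing: compound with oleate, overnight; Technique: high-content imaging of BODIPY-stained droplets and DAPI nuclei; Probe or stimulus: oleate, 100 µM final; Dosing: compound at 6.5 µM only.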
# Arr AP2 block: human beta-arrestin and AP2 interaction inhibition. FITC-arrestin peptide / GST-AP2 beads, flow cytometry; AP2 beta2 appendage carries R879A mutation. inhibition, % at 10 µM. hit rate 0.31% among 340,000;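 active = inhibition above a set limit, near 3 SD of compounds lacking own fluorescence, cut at about 54% in these data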;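 also: plate controls were DMSO wells for no effect and 5 µM unlabelled arrestin peptide for full effect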
#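 Test system: GST-tagged AP2 beta2-adaptin appendage (R879A) on 4 µm glutathione beads; also added: fluorescein-tagged arrestin peptide at 50 nM final; timing: 12 min plus 1 h, RT; signal: flow cytometry, FL1 (488/535 nm); read-out: percent drop in bead-associated FITC signal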
# sPLA2-III inh: Inhibits HGIII-sPLA2 liposome hydrolysis, primary screen. hit rate 0.56% among 370,000. Q9NZ20. QFRET BODIPY PC-A2 liposome hydrolysis, fluorescence. inhibition, % at 12.2 µM;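 active = inhibition above mean plus 3 SD of compounds lying within the high and low control bounds, cut at about 19% in these data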;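 also: 0% = median of test compound wells and 100% = no enzyme DMSO wells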
# m5-HT2A agonist: activates the mouse 5-HT2A serotonin receptor | P35363 | activation, % at 7.6 µM | CHO-K1 mHTR2A beta-arrestin complementation, luminescence; percent of 30 µM serotonin response | hit rate 0.66% among 360,000;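 active = activation above a run cutoff, the mean activation of all tested compounds plus 3 SD, cut at about 14% in these data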;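 also: 0% = plate median of compound wells and 100% = 30 µM serotonin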
# Target sequence (P35363 whole entry, looked up): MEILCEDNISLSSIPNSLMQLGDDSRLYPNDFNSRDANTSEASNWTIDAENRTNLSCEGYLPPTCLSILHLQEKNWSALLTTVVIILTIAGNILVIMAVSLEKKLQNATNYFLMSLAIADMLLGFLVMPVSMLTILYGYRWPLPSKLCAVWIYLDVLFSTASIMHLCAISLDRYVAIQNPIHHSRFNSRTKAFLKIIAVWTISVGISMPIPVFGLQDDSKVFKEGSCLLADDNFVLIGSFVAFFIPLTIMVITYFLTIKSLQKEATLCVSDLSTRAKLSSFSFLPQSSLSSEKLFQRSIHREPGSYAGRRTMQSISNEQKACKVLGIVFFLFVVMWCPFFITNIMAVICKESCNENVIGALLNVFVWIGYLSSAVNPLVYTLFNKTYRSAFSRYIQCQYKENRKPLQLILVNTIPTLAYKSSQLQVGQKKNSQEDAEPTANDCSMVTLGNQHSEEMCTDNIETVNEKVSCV
# PfM18AAP inh: blocks P. falciparum M18 aspartyl aminopeptidase; recombinant PfM18AAP, H-Glu-NHMec fluorogenic cleavage; inhibition, % at 7.35 µM; hit rate 1.2% among 290,000; AID 1822;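 active = inhibition above the campaign mean inhibition over all tested compounds plus 3 SD, cut at about 28% in these data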;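 also: 0% = plate median of test compound wells and 100% = 2 mM ZnCl2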
# hGIII sPLA2 conf: human GIII-sPLA2 inhibition, confirmation. recombinant hGIII-sPLA2, BODIPY PC-A2 QFRET fluorescence. hit rate 34% among 2,000. inhibition, % at 12.2 µM. shares compounds with sPLA2-III inh;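 active = mean inhibition across triplicates above the hit cutoff set in the earlier primary screen, cut at about 19% in these data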;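 also: 0% = enzyme with DMSO and 100% = DMSO wells lacking enzyme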
# BODIPY interf: counter-screen for HGIII-sPLA2 inhibitors: 535nm fluorescence interference. hit rate 8.5% among 2,000. shares compounds with sPLA2-III inh. BODIPY FL product fluorescence interference, QFRET. AID 743282. inhibition, % at 12.2 µM;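 active = average inhibition above the solvent-only control mean plus 3 SD, cut at about 6% in these data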;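 also: 0% = DMSO with substrate plus product and 100% = DMSO with substrate alone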
# The depositor's hits bear a star; / = no result shown.
SMILES,NRP1-CendR mod,Lipid droplet,Arr AP2 block,sPLA2-III inh,m5-HT2A agonist,PfM18AAP inh,hGIII sPLA2 conf,BODIPY interf
Cc1cc(C)cc(NS(=O)(=O)c2ccc(NC(=O)c3ccccc3C(=O)O)cc2)c1,-0.3,/,2.0,-3.4,3.0,/,/,/
Cc1[nH]n(-c2ccccc2)c(=O)c1Sc1ccc(Cl)cc1,11.6,/,6.7,2.0,3.0,13.0,/,/
O=C1NC(c2ccc3c(c2)OCO3)c2c(-c3ccccc3)n[nH]c21 (configuration not stated),/,/,/,-1.6,/,/,/,/
O=C(c1ccncc1)N1CC[C@H]2[C@H](CCCN2Cc2ccccc2)C1,/,/,/,1.3,/,/,/,/
Nc1sc(-c2ccccc2)cc1C(=O)NCCN1CCOCC1,2.5,/,/,19.9*,-7.7,/,6.7,-7.3
CC(=O)OCC(=O)C1(O)CCC2C3CC(C)C4=CC(=O)C=CC4(C)C3C(O)CC21C (configuration not stated),-4.2,/,/,-2.4,2.8,/,/,/
Cc1ccc(NC(=O)c2nc[nH]c2C(=O)N2CCC(C)CC2)cc1,-1.8,2.3,11.0,-2.6,1.4,/,/,/
CCN(CC)S(=O)(=O)c1ccc(Cl)c(NC(=O)COc2ccc3c(C)cc(=O)oc3c2)c1,0.3,6.7,24.6,20.6*,-2.1,9.5,-2.0,-11.7
c1cc(-c2nnc3n2N=C(c2ccc4c(c2)OCO4)CS3)ccn1,/,/,/,21.8*,/,/,-0.2,-10.0
C=C1CCN(Cc2ccccc2)S(=O)(=O)c2ccccc21,-3.1,-0.7,22.6,9.9,0.9,/,/,/
O=C(Nc1nc(Cc2ccccc2)c(-c2ccccc2)n1Cc1ccccc1)c1ccccc1,/,/,/,19.5*,/,/,2.2,-5.5
O=C(COC(=O)/C=C/c1ccc(Cl)cc1)NCCC1=CCCCC1,6.4,-13.2,5.5,21.5*,1.3,-0.9,-6.1,-10.5
O=C(N/N=C/c1sc2ccccc2c1O)c1cccc2ccccc12,101.8,-14.5,14.3,31.1*,-1.2,13.7,8.5,5.4
O=C(CN1C(=O)NC(Cc2ccccc2)C1=O)Nc1ccc(F)cc1 (configuration not stated),2.8,/,-6.5,-2.0,0.6,-4.7,/,/
COc1ccc2cc(C(=O)N/N=C/c3sc4ccccc4c3O)ccc2c1,131.9,-7.7,1.4,20.8*,-3.4,20.3,-27.8,-32.9
CCn1nc(C)c(CNC(=O)c2cc(COc3ccccc3SC)on2)c1C,-1.6,-2.5,26.4,-1.6,4.3,-13.0,/,/
CN1c2ccccc2Sc2cc(N)ccc21,-3.8,4.9,16.2,21.4*,3.1,36.9*,35.8*,10.5*
O=c1oc(-c2cccc(C(F)(F)F)c2)nn1-c1ccc(C(F)(F)F)cn1,-2.4,-8.7,0.8,21.2*,-6.3,9.3,42.5*,24.6*
OC(c1ccccc1)(c1ccccc1)C1CCN(CCCOc2cccc(Cl)c2)CC1,/,/,/,-15.8,/,/,/,/
O=C(CSc1nc2ccccc2c(=O)n1-c1ccc(Cl)cc1)NNC(=S)Nc1ccccc1,/,/,/,33.3*,/,/,27.1*,4.3
COc1ccc(-c2cc3c(c4c2ccn4C)C2CCC3C2)cc1 (configuration not stated),7.8,/,/,16.0,-1.2,/,/,/
COc1ccc(Cc2c(-c3ccc(F)cc3)nc3cc(C)c(Br)c(C)n23)c(C)c1,-3.0,/,/,-5.8,-3.2,/,/,/
N#C/C(=N\Nc1ccccc1)C(N)=S,-2.9,1.5,26.8,19.4*,7.7,14.7,33.4*,-3.3
Cc1ccc(CN2C(=O)CSCC2(C)C(=O)Nc2c(C)cccc2C)cc1 (configuration not stated),-8.0,/,/,7.6,2.4,/,/,/
C[C@H](CO)N1C[C@H](C)[C@@H](CN(C)S(=O)(=O)c2cn(C)cn2)Oc2ccc(NC(=O)C3CCCCC3)cc2C1=O,-3.0,/,33.5,21.4*,0.6,/,-0.6,-13.6
C[C@H]1O[C@H](C2CCCC2)CC2=C1C(=O)OC(C)(C)O2,11.4,/,/,6.9,10.2,/,/,/
CC(=O)NC(c1ccc2ccccc2c1)c1ccc2cccnc2c1O (configuration not stated),4.1,-13.2,30.0,14.7,-9.0,13.0,/,/
CC1(C)Oc2ccc(C(=O)N3CCCC3)cc2NC1=O,/,/,/,2.4,/,/,/,/

# Source: PubChem BioAssay (several laboratories)
